Results filed as inconclusive are left out.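 How the source made its calls, unless noted: active means inhibition over a set limit, the all-compound mean plus 3 SD, in both replicate runs; inconclusive means over that limit in just one replicate run; inactive means at or under that limit in both runs.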
Legend:
[1] = S. cerevisiae growth inhibition in permissive medium (OD615), pilot counter-assay for S. cerevisiae lifespan shortening project, permissive growth control (AID 705;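 active means growth inhibition above 25% in both replicates, a cutoff set 3 SD above the mean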); settings: OD615, 24 h, at 10 µM, stronger effect = higher value
How it was run: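 System: engineered DeaD yeast; Medium: permissive raffinose/galactose medium; Compound dosing: 10 µM single dose, 0.25% DMSO; Incubation: 4 h cell pre-growth, 24 h exposure at 30 °C; Technique: OD at 615 nm; Evaluation: growth inhibition from lowered OD615 after 24 h.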

[2] = S. cerevisiae growth inhibition in restrictive medium, OD615, pilot screen, restrictive growth control, yeast lifespan reduction project (AID 706;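 active means growth inhibition above a set limit, 3 SD over mean compound inhibition, in both replicates, cut at about 43% in these data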;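 further: modified DeaD lifespan yeast strain shifted to restrictive glucose medium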); settings: OD615, 48 h, at 10 µM, stronger effect = higher value
How it was run: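 Material: modified S. cerevisiae; buffer or medium: CSMM-D glucose medium; doses: one concentration, 10 µM final, 0.25% DMSO; incubation: 48 h compound exposure at 30 °C; detection: optical density at 615 nm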

[3] = doxorubicin toxicity protection in MRP-1 cells – H69AR cells, CellTiter-Glo, duplicate, MRP-1 activator project, pilot screen (AID 807;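 active means viability increase at or above a cutoff of the median across tested compounds plus 3 SD, cut at about 8.5% in these data, passing the limit was not always enough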;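 further: compound pretreatment 18-22 h then 72 h combined with doxorubicin; 0% = doxorubicin alone and 100% = vehicle without doxorubicin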); settings: H69AR viability with doxorubicin, CellTiter-Glo luminescence; at 10 µM; stronger effect = higher value
[4] = viability of HCT116 without oncogenic beta-catenin – human colon tumor cells, pilot screen (AID 823;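 active means cell viability at or below a set limit in both duplicate runs, the limit being the all-compound median minus 4 SD, cut at about 23% in these data, passing the limit was not always enough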;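 further: 0% = wells killed by 20 µM Hyamine and 100% = untreated DMSO cell wells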); settings: HCT116 beta-catenin knockout viability, CellTiter-Glo, 60 h; at 10 µM; stronger effect = lower value
[5] = viability of PTEN-null HCT116 cells – cell-based, HCT116 clonal line, CellTiter-Glo, pilot screen (AID 824;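 active means viability at or below 27.92% in each of two runs, the all-compound median minus 4 SD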;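 further: 0% = 20 µM Hyamine control and 100% = vehicle cell control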); settings: HCT116 PTEN-deleted viability, 60 h, at 10 µM, stronger effect = lower value
[6] = RAM pathway blockade in budding yeast – dse1pr::URA3 reporter, 5-FOA selection, pilot screen (AID 869);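 further: 0% = DMSO wells with no growth and 100% = 10 µM 1-NA-PP1 with full growth; RAM network block rescues cells from 5-FOA so hits raise OD615 growth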; settings: S. cerevisiae dse1pr::URA3 5-FOA growth, OD615, 2 d; at 10 µM; stronger effect = higher value; strain carries analog-sensitive mutant Cbk1 kinase
[7] = RAM signaling pathway blockade in yeast – S. cerevisiae, Pdr1DBD-CYC8 efflux-inhibited sensitized strain, primary screen (AID 1298;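 active means RAM network inhibition above 8.4% in each of two replicates, 3 SD over the compound average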;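 further: 0% = DMSO untreated cells without growth and 100% = 10 µM 1-NA-PP1 full growth; higher means more yeast growth rescued from 5-FOA killing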); settings: S. cerevisiae cbk1-as DSE1-URA3 strain, 5-FOA growth OD615, 2 d; at 50 µM; stronger effect = higher value

Cc1c(C(=O)NCCCN2CCOCC2)sc2nc(-c3ccccc3)cn12
inactive: growth inhibition [1] -10.7% | growth inhibition [2] -11.8% | viability increase [3] -1.59% | viability [4] 92.2% | viability [5] 96% | inhibition [6] 3.44% | RAM network inhibition [7] -0.37%

CC(=O)Nc1nonc1-c1nc2ccccc2n1Cc1nnc(C)o1
inactive: growth inhibition [1] 3.66% | growth inhibition [2] 2.84% | viability increase [3] -3.32% | viability [4] 99.7% | viability [5] 97.1% | inhibition [6] 2.09% | RAM network inhibition [7] 1.99%

CCOC(=O)c1[nH]c(C)c(C(=O)NC(C)CC)c1C (stereo unspecified)
inactive: growth inhibition [1] 2.05% | growth inhibition [2] -0.41% | viability increase [3] 1.35% | viability [4] 103% | viability [5] 99.7% | inhibition [6] 1.21% | RAM network inhibition [7] 0.93%

COc1ccc(-c2cn3c(C)c(C(=O)N4CCCc5ccccc54)sc3n2)cc1
inactive: growth inhibition [1] 0.505% | growth inhibition [2] 24.2% | viability increase [3] -3.31% | viability [4] 64.9% | viability [5] 65.6% | inhibition [6] 0.565% | RAM network inhibition [7] 3.08%

CCOC(=O)c1ccc(NC(=O)C2CCCN(S(=O)(=O)c3cnc[nH]3)C2)cc1 (stereo unspecified)
inactive: growth inhibition [1] 2.33% | growth inhibition [2] 2.53% | viability increase [3] 0.94% | viability [4] 105% | viability [5] 96.7% | inhibition [6] 0.31% | RAM network inhibition [7] 2.17%

CCCCCn1c(CCCNC(=O)CC)nc2ccccc21
inactive: growth inhibition [1] -8.6% | growth inhibition [2] -0.63% | viability increase [3] -2.94% | viability [4] 89% | viability [5] 97.6% | inhibition [6] 0.405% | RAM network inhibition [7] 2.13%

CC(C)=CC1C(C(=O)Nc2ccc(Br)cn2)C1(C)C (stereo unspecified)
inactive: growth inhibition [1] -14.6% | growth inhibition [2] -19.1% | viability increase [3] -0.01% | viability [4] 60.7% | viability [5] 63.2% | inhibition [6] 3.15% | RAM network inhibition [7] 4.66%

Nc1cc(=O)[nH]c(SCc2nc3ccccc3n2Cc2ccccc2)n1
inactive: growth inhibition [1] -2.77% | growth inhibition [2] 17% | viability increase [3] -0.14% | viability [4] 90.4% | viability [5] 89% | inhibition [6] 0.71% | RAM network inhibition [7] 6.17%

Cn1c(=O)c2c(nc(N3CCCCCC3)n2CCSc2nc3ccccc3o2)n(C)c1=O
inactive: growth inhibition [1] -6.38% | growth inhibition [2] -18.4% | viability increase [3] -6.62% | viability [4] 80.4% | viability [5] 83% | inhibition [6] 1.14% | RAM network inhibition [7] 2.45%

COc1cc(NC(=O)c2c(-c3ccccc3Cl)noc2C)c2ncccc2c1
inactive: growth inhibition [1] -15.8% | growth inhibition [2] -18.1% | viability increase [3] -0.47% | viability [4] 60.2% | viability [5] 64.3% | inhibition [6] 2.6% | RAM network inhibition [7] 7.52%

CC1(C)CC2CC(C)(CN2C(=O)c2cc(-c3ccccc3O)on2)C1 (stereo unspecified)
inactive: growth inhibition [1] -11.4% | growth inhibition [2] -4.57% | viability increase [3] -5.87% | viability [4] 75.5% | viability [5] 61.9% | inhibition [6] 2.44% | RAM network inhibition [7] 6.15%

COc1cccc(-n2c(Cc3cc(=O)[nH]c(=O)[nH]3)nnc2SCC(=O)N2CCCCC2)c1
inactive: growth inhibition [1] -2.5% | growth inhibition [2] -0.925% | viability increase [3] -1.49% | viability [4] 112% | viability [5] 96.8% | inhibition [6] 1.77% | RAM network inhibition [7] 5.28%

CC1CN(Cc2nc3c(c(=O)n(C)c(=O)n3C)n2Cc2ccc(Cl)cc2)CC(C)O1 (stereo unspecified)
inactive: growth inhibition [1] -3.79% | growth inhibition [2] 0.39% | viability increase [3] -0.99% | viability [4] 91.6% | viability [5] 91.9% | inhibition [6] 2.13% | RAM network inhibition [7] 4.34%

CCOc1ccccc1N(CC)C(=O)Cn1ncc2c(=O)oc3ccccc3c21
inactive: growth inhibition [1] -11.6% | growth inhibition [2] -7.42% | viability increase [3] -1.85% | viability [4] 95.7% | viability [5] 96.2% | inhibition [6] -0.255% | RAM network inhibition [7] 4.3%

O=C(CN1CCN(C(=O)c2ccco2)CC1)Nc1ccccc1-c1ccccc1
inactive: growth inhibition [1] 6.65% | growth inhibition [2] 6.94% | viability increase [3] -2.16% | viability [4] 91% | viability [5] 86.1% | inhibition [6] 1.32% | RAM network inhibition [7] 3.75%

O=C(C1CCN(S(=O)(=O)c2cccc3cccnc23)CC1)N1CC=C(c2ccccc2)CC1
inactive: growth inhibition [1] 6.34% | growth inhibition [2] 9.98% | viability increase [3] -2.61% | viability [4] 79.9% | viability [5] 83% | inhibition [6] 1.93% | RAM network inhibition [7] 2.07%

Nc1nonc1C(=O)NCCc1ccccc1
inactive: growth inhibition [1] -6.66% | growth inhibition [2] 6.3% | viability increase [3] -0.05% | viability [4] 116% | viability [5] 99.6% | inhibition [6] 0.71% | RAM network inhibition [7] -0.76%

COCCNC(=O)c1cc(-c2ccc(Cl)c(Cl)c2)on1
inactive: growth inhibition [1] -2.25% | growth inhibition [2] -1.81% | viability increase [3] -0.93% | viability [4] 82.5% | viability [5] 87.8% | inhibition [6] 0.18% | RAM network inhibition [7] 5.68%

Cc1nn(C)c(C)c1S(=O)(=O)N(CC(=O)NCc1cccs1)c1ccc(C(C)C)cc1
inactive: growth inhibition [1] -16.9% | growth inhibition [2] -13.5% | viability increase [3] -3.06% | viability [4] 99% | viability [5] 87.5% | inhibition [6] 2.2% | RAM network inhibition [7] 8.44%

Cc1cc(=O)c2c(C)nn(-c3ccccc3)c2[nH]1
inactive: growth inhibition [1] -2.51% | growth inhibition [2] 2.11% | viability increase [3] -2.26% | viability [4] 96.7% | viability [5] 92.3% | inhibition [6] 2.23% | RAM network inhibition [7] 1.4%

CCOC(=O)N1CCN(C(=O)c2cc3c(-c4ccc(Cl)cc4)nn(C)c3s2)CC1
inactive: growth inhibition [1] -5.13% | growth inhibition [2] 4.77% | viability increase [3] -6.02% | viability [4] 55.8% | viability [5] 49.2% | inhibition [6] 0.47% | RAM network inhibition [7] 1.8%

COc1ccc(OC)c(S(=O)(=O)NCCc2cn3ccsc3n2)c1
inactive: growth inhibition [1] -6.71% | growth inhibition [2] -11.5% | viability increase [3] -2.28% | viability [4] 105% | viability [5] 103% | inhibition [6] 3.81% | RAM network inhibition [7] 3.59%

CS(=O)(=O)c1ccc(C(=O)NC2CCOC2=O)cc1 (stereo unspecified)
inactive: growth inhibition [1] -2.63% | growth inhibition [2] -3.86% | viability increase [3] -1.85% | viability [4] 102% | viability [5] 97.6% | inhibition [6] -0.295% | RAM network inhibition [7] 4.25%

O=C(c1ccncc1)N1CCN(C(=O)c2cccc3ccccc23)CC1
inactive: growth inhibition [1] -14.8% | growth inhibition [2] -7.07% | viability increase [3] -2.73% | viability [4] 101% | viability [5] 93.9% | inhibition [6] 2.16% | RAM network inhibition [7] 2.45%

O=C(CSc1ccccn1)c1ccc(F)cc1
inactive: growth inhibition [1] 10.7% | growth inhibition [2] 17.6% | viability increase [3] -0.02% | viability [4] 100% | viability [5] 102% | inhibition [6] 2.88% | RAM network inhibition [7] 1.72%

CCOC(=O)N1CCN(C(=O)c2ccc3c(=O)n(CCC4=CCCCC4)c(=S)[nH]c3c2)CC1
inactive: growth inhibition [1] -6.92% | growth inhibition [2] 3.16% | viability increase [3] -7.23% | viability [4] 49.1% | viability [5] 45.5% | inhibition [6] 3.38% | RAM network inhibition [7] 4.35%

O=C(CN1C(=O)CCC1=O)Nc1nc(-c2ccccn2)cs1
inactive: growth inhibition [1] -5.94% | growth inhibition [2] -9.21% | viability increase [3] -0.35% | viability [4] 106% | viability [5] 101% | inhibition [6] 0.045% | RAM network inhibition [7] 3.42%

O=C(c1ccccc1)N1CCN(c2ccc(NCc3ccc4c(c3)OCO4)cc2)CC1
inactive: growth inhibition [1] -15.1% | growth inhibition [2] -14.4% | viability increase [3] -3.84% | viability [4] 64.7% | viability [5] 75.8% | inhibition [6] 1.77% | RAM network inhibition [7] 6.1%

Cc1cc(=O)oc2c(N)c(O)ccc12
inactive: growth inhibition [1] -4.57% | growth inhibition [2] -11.6% | viability increase [3] -4.95% | viability [4] 101% | viability [5] 98.5% | inhibition [6] 0.53% | RAM network inhibition [7] 1.88%

CC1Cc2ccccc2N1C1=NS(=O)(=O)c2ccccc21 (stereo unspecified)
inactive: growth inhibition [1] -3.44% | growth inhibition [2] -25.5% | viability increase [3] -1.97% | viability [4] 91.7% | viability [5] 96.5% | inhibition [6] 2.68% | RAM network inhibition [7] 7%

O=C(Cn1cc2c(n1)CCCC2)NCC1CCCO1 (stereo unspecified)
inactive: growth inhibition [1] -2.07% | growth inhibition [2] 3.85% | viability increase [3] 0.41% | viability [4] 103% | viability [5] 95.9% | inhibition [6] 1.89% | RAM network inhibition [7] 4.01%

CC(=O)Nc1ccc(S(=O)(=O)Nc2nc(C)cc(-n3nc(C)cc3C)n2)cc1
inactive: growth inhibition [1] -8.39% | growth inhibition [2] -6.55% | viability increase [3] -1.84% | viability [4] 102% | viability [5] 102% | inhibition [6] 1.25% | RAM network inhibition [7] 2.89%

COc1ccc(C(=O)O)cc1Nc1cc(C)nc2ncnn12
inactive: growth inhibition [1] 1.95% | growth inhibition [2] -2.37% | viability increase [3] -1.14% | viability [4] 103% | viability [5] 93% | inhibition [6] 0.015% | RAM network inhibition [7] 0.94%

From PubChem BioAssay
